The test system of experiment [1] is Citrobacter freundii. The experiment can be described thus: Antimicrobial activity against aac(6')-Ib-cr-positive Citrobacter freundii JN1T by agar dilution method in presence of Tazobactam. It is filed as functional. The procedure, abridged: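 MIC by CLSI agar dilution (M7-A7), with categories interpreted per CLSI M100-S17.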
On the technique in general: Agar dilution tests growth on a series of plates holding different concentrations.

The test system of experiment [2] is Enterobacter cloacae. The experiment can be described thus: Antimicrobial activity against aac(6')-Ib-cr-negative Enterobacter cloacae WH42T harboring qnrA gene by agar dilution method in presence of Tazobactam. It is filed as functional. In outline: (§1)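 MICs were determined by the CLSI agar dilution method (M7-A7) and interpreted against CLSI M100-S17 breakpoints.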

In experiment [3] the test system is Klebsiella pneumoniae. The experiment can be described thus: Antimicrobial activity against aac(6')-Ib-cr-positive Klebsiella pneumoniae JN41T harboring qnrB gene by agar dilution method in presence of Tazobactam. In kind it is functional. The procedure, abridged:
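Transconjugants were made by conjugating a qnr/aac(6')-Ib-cr donor with azide-resistant E. coli J53. Selection used Trypticase soy agar with sodium azide 150 µg/ml and sulfamethoxazole 180 µg/ml. […] MICs were read by CLSI agar dilution (M7-A7) and interpreted per M100-S17.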

In experiment [4] the test system is Klebsiella pneumoniae. The experiment can be described thus: Antimicrobial activity against aac(6')-Ib-cr-negative Klebsiella pneumoniae SY22 harboring GyrA S83I, ParC S80I mutant, wild-type GyrB and qnrS genes by agar dilution method in presence of Tazobactam. It is filed as functional. In outline: (§2)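 MICs measured by CLSI agar dilution (M7-A7) and interpreted against CLSI M100-S17 breakpoints. Strains were clinical Enterobacteriaceae isolates or the azide-resistant E. coli J53 recipient.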

Experiment [5] has as its system Enterobacter cloacae. The experiment can be described thus: Antimicrobial activity against aac(6')-Ib-cr-negative Enterobacter cloacae WH42 harboring wild-type GyrA, ParC, GyrB and qnrA genes by agar dilution method in presence of Tazobactam. It is filed as functional. The procedure, abridged:
as §2

Experiment [6] has as its system Klebsiella pneumoniae. The experiment can be described thus: Antimicrobial activity against aac(6')-Ib-cr-positive Klebsiella pneumoniae JN41 harboring GyrA S83I, ParC S80I mutant, wild-type GyrB and qnrB genes by agar dilution method in presence of Tazobactam. In kind it is functional. In outline: as §2
For experiment [7], the system named is Escherichia coli. The experiment can be described thus: Antimicrobial activity against aac(6')-Ib-cr-negative Escherichia coli PU12T harboring wild-type GyrA, GyrB, ParC and qnrS genes by agar dilution method in presence of Tazobactam. It is filed as functional. In outline: (§3)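 Transconjugants came from conjugation of qnr and/or aac(6')-Ib-cr donors into azide-resistant E. coli J53. […] MICs were measured by CLSI agar dilution (M7-A7) and interpreted per M100-S17.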

The subject of experiment [8] is Enterobacter cloacae. The experiment can be described thus: Antimicrobial activity against aac(6')-Ib-cr-negative Enterobacter cloacae SH39T harboring qnrA gene by agar dilution method in presence of Tazobactam. It is filed as functional. In outline:
as §1

Experiment [9] deals with Citrobacter freundii. The experiment can be described thus: Antimicrobial activity against aac(6')-Ib-cr-positive Citrobacter freundii TJ15 harboring GyrA T83I, ParC S80I mutant, wild-type GyrB, qnrB genes by agar dilution method in presence of Tazobactam. In kind it is functional. The procedure, abridged:
as §1

In experiment [10] the test system is Citrobacter freundii. The experiment can be described thus: Antimicrobial activity against aac(6')-Ib-cr-positive Citrobacter freundii JN1 harboring GyrA T83I, ParC S80I mutant, wild-type GyrB and qnrA genes by agar dilution method in presence of Tazobactam. In kind it is functional. In outline:
(§4)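 MICs were determined by CLSI agar dilution (M7-A7) and interpreted by CLSI M100-S17 breakpoints. The curator's line names the β-lactamase inhibitor added.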

Experiment [11] relates to Enterobacter cloacae. The experiment can be described thus: Antimicrobial activity against aac(6')-Ib-cr-negative Enterobacter cloacae GZ47 harboring qnrB and qnrS genes by agar dilution method in presence of Tazobactam. In kind it is functional. In outline:
as §1

In experiment [12] the test system is Enterobacter cloacae. The experiment can be described thus: Antimicrobial activity against aac(6')-Ib-cr-negative Enterobacter cloacae FJ61 harboring GyrA S83I, GyrA D87A, ParC S80I mutant, wild-type GyrB and qnrS genes by agar dilution method in presence of Tazobactam. In kind it is functional. The procedure, abridged:
as §1

Experiment [13] relates to Enterobacter cloacae. The experiment can be described thus: Antimicrobial activity against aac(6')-Ib-cr-negative Enterobacter cloacae SH39 harboring GyrA S83I, ParC S80I mutant, wild-type GyrB and qnrA genes by agar dilution method in presence of Tazobactam. In kind it is functional. The procedure, abridged: as §1
Experiment [14] deals with Klebsiella pneumoniae. The experiment can be described thus: Antimicrobial activity against aac(6')-Ib-cr-positive Klebsiella pneumoniae JN132T harboring qnrB gene by agar dilution method in presence of Tazobactam. It is filed as functional. The procedure, abridged:
as §3

Experiment [15] deals with Enterobacter cloacae. The experiment can be described thus: Antimicrobial activity against aac(6')-Ib-cr-positive Enterobacter cloacae FJ63 harboring GyrA S83I, GyrA D87A, ParC S80I mutant, wild-type GyrB and qnrS genes by agar dilution method in presence of Tazobactam. It is filed as functional. In outline: as §1
Experiment [16] relates to Citrobacter freundii. The experiment can be described thus: Antimicrobial activity against aac(6')-Ib-cr-positive Citrobacter freundii PU55 harboring GyrA T83I, ParC S80I mutant, wild-type GyrB, qnrA genes by agar dilution method in presence of clavulanic acid. It is filed as functional. In outline:
as §1

The subject of experiment [17] is Enterobacter cloacae. The experiment can be described thus: Antimicrobial activity against aac(6')-Ib-cr-negative Enterobacter cloacae FJ61 harboring GyrA S83I, GyrA D87A, ParC S80I mutant, wild-type GyrB and qnrS genes by agar dilution method. It is filed as functional.
Experiment [18] relates to Enterobacter cloacae. The experiment can be described thus: Antimicrobial activity against aac(6')-Ib-cr-negative Enterobacter cloacae GZ47 harboring qnrB and qnrS genes by agar dilution method. In kind it is functional.
The test system of experiment [19] is Klebsiella pneumoniae. The experiment can be described thus: Antimicrobial activity against aac(6')-Ib-cr-negative Klebsiella pneumoniae SY22T harboring qnrS gene by agar dilution method. In kind it is functional. In outline:
as §1

In experiment [20] the test system is Klebsiella pneumoniae. The experiment can be described thus: Antimicrobial activity against aac(6')-Ib-cr-positive Klebsiella pneumoniae SY26T harboring wild-type GyrA, ParC, GyrB and qnrB genes by agar dilution method in presence of clavulanic acid. It is filed as functional. The procedure, abridged:
(§5)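 Transconjugants came from conjugation of qnr and/or aac(6')-Ib-cr-carrying donors with azide-resistant E. coli J53. […] MICs were determined by CLSI agar dilution (M7-A7) and interpreted by M100-S17.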

For experiment [21], the system named is Klebsiella pneumoniae. The experiment can be described thus: Antimicrobial activity against aac(6')-Ib-cr-positive Klebsiella pneumoniae WH99 harboring wild-type GyrA, ParC, GyrB and qnrB genes by agar dilution method in presence of clavulanic acid. In kind it is functional. In outline:
as §2

Experiment [22] concerns Escherichia coli. The experiment can be described thus: Antimicrobial activity against aac(6')-Ib-cr-negative Escherichia coli PU12T harboring wild-type GyrA, GyrB, ParC and qnrS genes by agar dilution method. It is filed as functional. The procedure, abridged:
as §1

The test system of experiment [23] is Enterobacter cloacae. The experiment can be described thus: Antimicrobial activity against aac(6')-Ib-cr-negative Enterobacter cloacae FJ67 harboring […] and qnrS genes by agar dilution method in presence of clavulanic acid. In kind it is functional. The procedure, abridged: as §1
In experiment [24] the test system is Enterobacter cloacae. The experiment can be described thus: Antimicrobial activity against aac(6')-Ib-cr-negative Enterobacter cloacae GZ47T harboring qnrB gene by agar dilution method in presence of clavulanic acid. It is filed as functional. In outline: as §1
Experiment [25] concerns Escherichia coli. The experiment can be described thus: Antimicrobial activity against aac(6')-Ib-cr-negative Escherichia coli PU12 harboring GyrA S83L mutant, wild-type GyrB, ParC and qnrS genes by agar dilution method in presence of clavulanic acid. It is filed as functional. In outline:
as §4

For experiment [26], the system named is Klebsiella pneumoniae. The experiment can be described thus: Antimicrobial activity against aac(6')-Ib-cr-positive Klebsiella pneumoniae GZ40T harboring qnrB gene by agar dilution method.
In experiment [27] the test system is Escherichia coli. The experiment can be described thus: Antimicrobial activity against aac(6')-Ib-cr-positive Escherichia coli FJ3 harboring GyrA S83L, ParC S80R mutant, wild-type GyrB and qnrB genes by agar dilution method. It is filed as functional. In outline:
as §1

The subject of experiment [28] is Enterobacter cloacae. The experiment can be described thus: Antimicrobial activity against aac(6')-Ib-cr-positive Enterobacter cloacae FJ63T harboring qnrS gene by agar dilution method in presence of clavulanic acid. In kind it is functional. The procedure, abridged:
as §5

Experiment [29] relates to Klebsiella pneumoniae. The experiment can be described thus: Antimicrobial activity against aac(6')-Ib-cr-positive Klebsiella pneumoniae WH99T harboring qnrB gene by agar dilution method in presence of clavulanic acid. It is filed as functional. In outline:
as §5

These results are taken from ChEMBL document CHEMBL1275556, “High prevalence of plasmid-mediated quinolone resistance genes qnr and aac(6')-Ib-cr in clinical isolates of Enterobacteriaceae from nine teaching hospitals in China” (2008).

In brackets after ≈: the same amount, converted by molar mass.

The MIC is the least concentration at which growth counts as inhibited. As for `CCN1CCN(C(=O)N[C@@H](C(=O)N[C@@H]2C(=O)N3[C@@H]2SC(C)(C)[C@@H]3C(=O)O)c2ccccc2)C(=O)C1=O` [PIPERACILLIN], the minimum inhibitory concentration (MIC) worked out at 2 µg/mL in experiment [1]; 1 µg/mL in [2]; 2 µg/mL in [3]; 4 µg/mL in experiment [4]; 64 µg/mL in [5]; 4 µg/mL in experiment [6]. Moreover, the MIC in experiment [7] was determined as 1 µg/mL; in experiment [8], 1 µg/mL; in experiment [9] it was 4 µg/mL; in [10], 16 µg/mL; in experiment [11], 4 µg/mL; in experiment [12] it was 8 µg/mL. Besides, the minimal inhibitory concentration (MIC) in experiment [13] was 2 µg/mL; in experiment [14], 4 µg/mL; in [15], greater than 256 µg/mL.

Consider `CO/N=C(\C(=O)N[C@@H]1C(=O)N2C(C(=O)O)=C(COC(C)=O)CS[C@H]12)c1csc(N)n1` [CEFOTAXIME], for which the MIC stood at 256 µg/mL in [16]; 256 µg/mL (≈ 562 µM) in experiment [17]; 64 µg/mL (≈ 141 µM) in experiment [18]; 0.5 µg/mL (≈ 1.1 µM) in [19]; 0.032 µg/mL in [20]; 64 µg/mL in experiment [21]. In addition, the minimal inhibitory concentration (MIC) in [22] was determined as 16 µg/mL (≈ 35.1 µM); in experiment [23], 0.25 µg/mL; in [24], 0.5 µg/mL; in experiment [25] it was 0.032 µg/mL; in experiment [26] it was 0.032 µg/mL (≈ 0.0703 µM); in [27], 128 µg/mL (≈ 281 µM). In addition, the MIC turned out to be 0.032 µg/mL in [28] and 0.064 µg/mL in [29].
